Measured values from ChEMBL document CHEMBL2413044, “Synthesis and biological evaluation of potential threonine synthase inhibitors: Rhizocticin A and Plumbemycin A” (Bioorg Med Chem, 2013).
Calls of active or inactive are those of the source.

Columns and labels:
Assay type in all cases: functional, organism-based
Pseudomonas aeruginosa [1] = assay: Antibacterial activity against Pseudomonas aeruginosa 2 to 10 ug/L after 24 hrs by Stephenson-Wetham medium disc diffusion method in absence of amino acids
Summary of the method: (§1)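 Agar diffusion. Sterile 6 mm paper disks carrying different amounts of compound were placed on Stephenson–Wetham agar (20 g/L agar) pre-seeded with the indicator bacterium. Amounts matched those of the liquid test. After 24 h at 37 °C, the diameter of the growth-inhibition zone was measured.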

Escherichia coli [2] = assay: Antibacterial activity against Escherichia coli 2 to 10 ug/L after 24 hrs by Stephenson-Wetham medium disc diffusion method in absence of amino acids; summary of the method: as §1
Listeria innocua [3] = assay: Antibacterial activity against Listeria innocua 2 to 10 ug/L after 24 hrs by Stephenson-Wetham medium disc diffusion method in absence of amino acids; summary of the method: as §1
Bacillus subtilis [4] = assay: Antibacterial activity against Bacillus subtilis 2 to 10 ug/L after 24 hrs by Stephenson-Wetham medium disc diffusion method in absence of amino acids; summary of the method: as §1
Pseudomonas aeruginosa [5] = assay: Antibacterial activity against Pseudomonas aeruginosa 2 to 10 ug/L after 24 hrs by Stephenson-Wetham medium disc diffusion method; summary of the method: as §1
Escherichia coli [6] = assay: Antibacterial activity against Escherichia coli 2 to 10 ug/L after 24 hrs by Stephenson-Wetham medium disc diffusion method; summary of the method: as §1
Listeria innocua [7] = assay: Antibacterial activity against Listeria innocua 2 to 10 ug/L after 24 hrs by Stephenson-Wetham medium disc diffusion method; summary of the method: as §1
Bacillus subtilis [8] = assay: Antibacterial activity against Bacillus subtilis 2 to 10 ug/L after 24 hrs by Stephenson-Wetham medium disc diffusion method; summary of the method: as §1
Pseudomonas aeruginosa [9] = assay: Antibacterial activity against Pseudomonas aeruginosa 2 to 10 ug/L after 24 hrs by microdilution method
Escherichia coli [10] = assay: Antibacterial activity against Escherichia coli 2 to 10 ug/L after 24 hrs by microdilution method
Listeria innocua [11] = assay: Antibacterial activity against Listeria innocua 2 to 10 ug/L after 24 hrs by microdilution method
Bacillus subtilis [12] = assay: Antibacterial activity against Bacillus subtilis 2 to 10 ug/L after 24 hrs by microdilution method
Nakaseomyces glabratus [13] = assay: Antifungal activity against Candida glabrata at 3.5 to 1050 ug/L after 24 hrs by YNB medium disc diffusion method in absence of amino acids
Summary of the method: (§2)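 Disk diffusion on yeast-seeded agar plates (20 g/L agar added), either malt extract medium or YNB without amino acids. Sterile 6 mm paper disks held varying amounts of compound, matching the liquid-assay concentrations. The growth-inhibition zone diameter was measured after 24 h at 28 °C.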

Saccharomyces cerevisiae [14] = assay: Antifungal activity against Saccharomyces cerevisiae at 3.5 to 1050 ug/L after 24 hrs by YNB medium disc diffusion method in absence of amino acids; summary of the method: as §2
Candida albicans [15] = assay: Antifungal activity against Candida albicans at 3.5 to 1050 ug/L after 24 hrs by YNB medium disc diffusion method in absence of amino acids; summary of the method: as §2
Nakaseomyces glabratus [16] = assay: Antifungal activity against Candida glabrata at 3.5 to 1050 ug/L after 24 hrs by malt extract medium disc diffusion method; summary of the method: as §2
Saccharomyces cerevisiae [17] = assay: Antifungal activity against Saccharomyces cerevisiae at 3.5 to 1050 ug/L after 24 hrs by malt extract medium disc diffusion method; summary of the method: as §2
Candida albicans [18] = assay: Antifungal activity against Candida albicans at 3.5 to 1050 ug/L after 24 hrs by malt extract medium disc diffusion method; summary of the method: as §2
Nakaseomyces glabratus [19] = assay: Antifungal activity against Candida glabrata at 3.5 to 1050 ug/L after 24 hrs by microdilution method
Summary of the method: (§3)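 Yeast microdilution in 24-well plates. Wells were seeded at OD600 0.1 and grown aerobically with the compound (range as in the assay line) for 24 h at 28 °C with agitation. Growth was read as OD600. Runs were in triplicate in YPD, malt extract (20 g/L), RPMI 1640, and YNB without amino acids.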

Saccharomyces cerevisiae [20] = assay: Antifungal activity against Saccharomyces cerevisiae at 3.5 to 1050 ug/L after 24 hrs by microdilution method; summary of the method: as §3
Candida albicans [21] = assay: Antifungal activity against Candida albicans at 3.5 to 1050 ug/L after 24 hrs by microdilution method; summary of the method: as §3

Measured: Activity

C[C@H](N)C(=O)N[C@@H](CC(=O)O)C(=O)N[C@@H](/C=C\CP(=O)(O)O)C(=O)O
not listed: Nakaseomyces glabratus [13] | Saccharomyces cerevisiae [14] | Candida albicans [15] | Nakaseomyces glabratus [16] | Saccharomyces cerevisiae [17] | Candida albicans [18] | Nakaseomyces glabratus [19] | Saccharomyces cerevisiae [20] | Candida albicans [21]
inactive: all other assays above

N=C(N)NCCC[C@H](N)C(=O)N[C@@H](/C=C\CP(=O)(O)O)C(=O)O
inactive: Nakaseomyces glabratus [13] | Saccharomyces cerevisiae [14] | Candida albicans [15] | Nakaseomyces glabratus [16] | Saccharomyces cerevisiae [17] | Candida albicans [18] | Nakaseomyces glabratus [19] | Saccharomyces cerevisiae [20] | Candida albicans [21]
